A number with no mark means an inactive call. Inconclusive results are not listed. The source made the active and inactive calls.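 Rule for the calls, unless noted: active = inhibition over a set limit, the all-compound mean plus 3 SD, in both replicate runs; inconclusive = over that limit in just one replicate run; inactive = at or under that limit in both runs.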
Columns and labels:
[1] = OD615 S. cerevisiae growth inhibition, permissive medium, pilot counter-assay, permissive growth control for S. cerevisiae lifespan shortening project (AID 705;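 active = growth inhibition above 25% in both replicates, a cutoff set 3 SD above the mean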); details: OD615, 24 h, at 10 µM, stronger effect = higher value
Procedure, shortened: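 System: engineered DeaD yeast; Medium: permissive raffinose/galactose medium; Compound dosing: 10 µM single dose, 0.25% DMSO; Incubation: 4 h cell pre-growth, 24 h exposure at 30 °C; Technique: OD at 615 nm; Evaluation: growth inhibition from lowered OD615 after 24 h.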

[2] = Restrictive medium S. cerevisiae growth inhibition, OD615, pilot screen of yeast lifespan reduction project, restrictive growth control (AID 706;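 active = growth inhibition above a set limit, 3 SD over mean compound inhibition, in both replicates, cut at about 43% in these data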;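 note: modified DeaD lifespan yeast strain shifted to restrictive glucose medium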); details: OD615, 48 h, at 10 µM, stronger effect = higher value
Procedure, shortened: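 Material: modified S. cerevisiae; buffer or medium: CSMM-D glucose medium; doses: one concentration, 10 µM final, 0.25% DMSO; incubation: 48 h compound exposure at 30 °C; detection: optical density at 615 nm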

[3] = viability gain of MRP-1-high H69AR cells under doxorubicin, pilot screen, MRP-1 activator project, CellTiter-Glo, duplicate (AID 807;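 active = viability increase at or above a cutoff of the median across tested compounds plus 3 SD, cut at about 8.5% in these data, passing the limit was not always enough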;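 note: compound pretreatment 18-22 h then 72 h combined with doxorubicin; 0% = doxorubicin alone and 100% = vehicle without doxorubicin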); details: H69AR viability with doxorubicin, CellTiter-Glo luminescence; at 10 µM; stronger effect = higher value
[4] = growth suppression of beta-catenin knockout HCT116, pilot screen, human colon tumor cells (AID 823;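 active = cell viability at or below a set limit in both duplicate runs, the limit being the all-compound median minus 4 SD, cut at about 23% in these data, passing the limit was not always enough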;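 note: 0% = wells killed by 20 µM Hyamine and 100% = untreated DMSO cell wells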); details: CellTiter-Glo, 60 h, at 10 µM, stronger effect = lower value
[5] = growth suppression of PTEN-deleted HCT116, pilot screen, cell-based, HCT116 clonal line, CellTiter-Glo (AID 824;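 active = viability at or below 27.92% in each of two runs, the all-compound median minus 4 SD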;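 note: 0% = 20 µM Hyamine control and 100% = vehicle cell control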); details: 60 h, at 10 µM, stronger effect = lower value
[6] = inhibitors of the yeast RAM network, pilot screen, dse1pr::URA3 reporter, 5-FOA selection (AID 869);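 note: 0% = DMSO wells with no growth and 100% = 10 µM 1-NA-PP1 with full growth; RAM network block rescues cells from 5-FOA so hits raise OD615 growth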; details: S. cerevisiae dse1pr::URA3 5-FOA growth, OD615, 2 d; at 10 µM; stronger effect = higher value; strain carries analog-sensitive mutant Cbk1 kinase
[7] = RAM signaling pathway blockade in yeast – S. cerevisiae, Pdr1DBD-CYC8 efflux-inhibited sensitized strain, primary screen (AID 1298;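 active = RAM network inhibition above 8.4% in each of two replicates, 3 SD over the compound average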;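 note: 0% = DMSO untreated cells without growth and 100% = 10 µM 1-NA-PP1 full growth; higher means more yeast growth rescued from 5-FOA killing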); details: S. cerevisiae cbk1-as DSE1-URA3 strain, 5-FOA growth OD615, 2 d; at 50 µM; stronger effect = higher value

SMILES	growth inhibition [1] [%]	growth inhibition [2] [%]	viability increase [3] [%]	viability [4]	viability [5]	inhibition [6] [%]	RAM network inhibition [7] [%]
COc1ccc(NC(=O)CN2C(=O)CC(C)(C)S(=O)(=O)c3ccccc32)cc1	-4.11	2.55	0.92	104%	96.7%	1.35	2.45
CC(C)(C)n1nc2c(c1NC(=O)c1ccc(Br)cc1)CS(=O)C2 (stereo unspecified)	-8.25	-4.19	0.64	107%	99.2%	0.495	-0.53
CN(C)C(=O)Nc1cnc2ccccc2c1	0.64	-11.9	-0.11	104%	99.3%	1.16	1.97
CC12CCC(C(=O)Nc3ccc4c(c3)OCCO4)(OC1=O)C2(C)C (stereo unspecified)	-20.5	-5.64	-0.01	93.7%	97.8%	1.28	-0.36
CC1Cc2ccccc2C(=O)N1 (stereo unspecified)	0.58	11.4	0.15	106%	99%	0.36	3.5
O=S(=O)(NC1=NCCCCC1)c1cccs1	-0.86	-16.7	-0.2	100%	98.2%	0.765	5.54
O=C(c1ccc(CS(=O)(=O)c2c(Cl)cccc2Cl)o1)N1CCCC1	-1.83	-21	-1.96	103%	93.2%	2.21	-0.84
O=C(CCn1c(=S)[nH]c2ccccc2c1=O)N1CCOCC1	-0.255	9.25	0.5	105%	103%	0.715	-0.13
CC(NC(=O)C1CCC(=O)N1Cc1ccc(F)cc1)c1ccc2c(c1)OCCO2 (stereo unspecified)	-1.08	-4.75	-1.94	96.4%	94.9%	0.975	4.36
O=C(COc1ccccc1)NCc1nnc(SCC(=O)Nc2nccs2)n1-c1ccccc1	-10.1	-4.89	-1.46	101%	101%	2.13	4.48
CCCn1nc(NC(=O)CC(C)C)c2cc3ccccc3nc21	-14.6	-11.4	-5.27	87.5%	87.3%	2.49	3.01
CC(C)C(NS(=O)(=O)c1ccc2c(c1)oc(=O)n2C)C(=O)N1CCN(Cc2ccccc2)CC1 (stereo unspecified)	-5.8	-20.3	-3.99	88.9%	92%	2.62	-2.73
CC(=O)SCCC(=O)N1C(C)CCCC1C(=O)O (stereo unspecified)	-1.05	-7.75	-0.97	95.9%	102%	0.62	5.78
CN(C)c1ccc(S(=O)(=O)c2ccc(Cl)cc2)cc1	2.13	16.1	-1.11	103%	100%	1.79	5.79
CCn1c(CCC(=O)Nc2cc(F)ccc2C)nc2cc(S(=O)(=O)N(C)C)ccc21	-6.57	-1.81	-0.38	99.5%	97.1%	2.07	6.18
O=C(c1ccc(CS(=O)(=O)c2ccc(Br)cc2)o1)N1CCN(C2CCCCC2)CC1	0.435	9.43	-3.78	112%	95.8%	1.93	0.46
Cc1ccc(C(=O)N2CCN(c3ccccc3)CC2)cc1C	3.37	8.08	0.84	101%	97.7%	0.13	2.03

SMILES	growth inhibition [1] [%]	growth inhibition [2] [%]	viability increase [3] [%]	viability [4]	viability [5]	inhibition [6] [%]	RAM network inhibition [7] [%]
O=C(CN1C(=O)CSc2ncccc21)NCCN1CCOCC1	0.545	-1.25	-0.4	106%	99.7%	2.09	3.41
CC(C)CCNC(=O)CCS(=O)(=O)c1cccc2nonc12	-8.87	-22.1	-1.75	105%	103%	1.04	4.52
O=C(CSc1nnc(C2COc3ccccc3O2)o1)N1CCCCC1 (stereo unspecified)	-7.62	2.56	-0.36	98.7%	105%	-0.035	0.97
COc1ccc(OC)c(CNC(=O)CCc2nc(-c3cccs3)no2)c1	2.87	11.3	-2.92	98%	93.4%	1.71	2.56
CCSc1nnc(NC(=O)c2cc3c(s2)CCCC3)s1	-3.65	-0.425	-1.67	54.3%	60.2%	2	-1.29
CC(=O)NCCc1ccc(S(=O)(=O)N2CCCC2)cc1	-6.14	1.21	0.04	96.2%	96%	3.39	3.82
O=C(O)c1ccc(NS(=O)(=O)c2cc(Cl)ccc2Cl)cc1	-13.7	-25.1	-2.13	97.8%	95.3%	1.72	4.43
CCN1CCN(CC(O)COc2ccc(C(C)=O)cc2)CC1 (stereo unspecified)	-5.8	-1.04	0.34	98.8%	100%	0.405	0.31
Cc1cc(C)c2c(=O)n(CC(=O)N3CCC(N4CCCCC4)CC3)sc2n1	4.7	9.28	-7.14	2.7% (active)	16.2% (active)	2.08	0.2
CCCCNC(=O)c1cc2c(=O)n3cccc(C)c3nc2n1C	-8.58	-6.39	-4.36	89.4%	87.5%	0.93	2.87
O=C1C(C=NCCCN2CCOCC2)=C(O)c2ccccc21	-1.9	10.5	-4.78	98.6%	90.2%	0.71	5.89
Fc1ccccc1N1CCN(C2CCN(Cc3c[nH]c4ccccc34)CC2)CC1	-1.12	2.13	-6.63	47.1%	58.8%	1.08	0.22
CCN(CC)S(=O)(=O)c1cc(C(=O)Oc2ccccc2OC)ccc1OC	4.58	2.38	-0.11	86.1%	85.6%	1.38	3.93
COc1cccc(NC(=O)Cn2cc3c(n2)CCCCC3)c1	-10	-7.44	0.07	98.2%	92%	1.66	6.31
CCOc1ccc(N(CC(=O)NC2CCCC2)S(=O)(=O)c2c(C)noc2C)cc1	-12.7	-2.85	-2.27	97.4%	94.9%	3.61	8.02
CC(Sc1nnc(Cn2c(=O)sc3ccccc32)n1C)c1ccccc1 (stereo unspecified)	-3.63	15.1	0.33	92.8%	96.3%	1.69	11.7
